In PubChem BioAssay AID540322 (Johns Hopkins Ion Channel Center, 2011):
pIC50: −log10 of the molar value.

What follows are compounds tested against Potassium channel subfamily K member 9 (Homo sapiens) (UniProt Q9NPC2) (assay: KCNK9 potassium channel inhibitors, SAR follow-up, HEK293 cells, thallium flux, round II (AID 540322)). Conditions: HEK293-KCNK9, FluxOR thallium flux fluorescence.
Outline: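 Material: HEK293 cells stably expressing the KCNK9 potassium channel; also added: K2SO4 plus Tl2SO4 stimulus (5x stock); compound dosing: multi-concentration series; timing: 90 min dye loading, 20 min compound pre-incubation, room temperature; measured by: FluxOR thallium-sensitive dye fluorescence, 110 s kinetic read post-stimulus; evaluation: IC50 from normalized fluorescence change; repeats: replicates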

Sequence of Potassium channel subfamily K member 9 (Homo sapiens) (Q9NPC2 whole entry, looked up): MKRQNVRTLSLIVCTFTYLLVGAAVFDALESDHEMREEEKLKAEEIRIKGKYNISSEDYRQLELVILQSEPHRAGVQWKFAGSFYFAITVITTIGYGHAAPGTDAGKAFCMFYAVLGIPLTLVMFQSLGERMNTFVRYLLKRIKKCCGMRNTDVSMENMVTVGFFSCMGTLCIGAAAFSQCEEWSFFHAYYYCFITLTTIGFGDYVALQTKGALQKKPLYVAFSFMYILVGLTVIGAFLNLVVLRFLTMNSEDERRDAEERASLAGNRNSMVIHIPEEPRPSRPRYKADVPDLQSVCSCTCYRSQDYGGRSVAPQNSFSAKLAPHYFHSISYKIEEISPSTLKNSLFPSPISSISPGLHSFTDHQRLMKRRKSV

Row | pIC50 | SMILES
1 | 5.76 | COc1ccccc1C(=O)Nc1cccc(NC(=O)c2ccccc2)c1
2 | 6.28 | CC(C1CC2CCC1C2)n1c(-c2ccccc2)n[nH]c1=S (stereo not given)
3 | 6.33 | CC(C1CC2CCC1C2)n1c(-c2ccccc2Cl)n[nH]c1=S (stereo not given)
4 | 6.54 | CCOc1ccccc1NC(=O)c1cccc(NC(=O)c2cccc(C)c2)c1
5 | 6.24 | CCOc1ccccc1C(=O)Nc1cccc(NC(=O)c2cccc(C)c2)c1
6 | 5.74 | CCOc1ccccc1NC(=O)c1cccc(NC(=O)c2cccc(Cl)c2)c1
7 | 5.63 | CCOc1ccccc1NC(=O)c1cccc(NC(=O)c2cccc(OC)c2)c1
8 | 5.27 | O=C(Nc1cccc(NC(=O)c2ccccn2)c1)c1ccccc1
9 | 5.52 | COc1ccccc1NC(=O)c1cccc(NC(=O)c2ccccc2OC)c1
10 | 6.14 | Cc1ccccc1-c1n[nH]c(=S)n1C(C)C1CC2CCC1C2 (stereo not given)
11 | 5.78 | Cc1cccc(C(=O)Nc2cccc(NC(=O)c3ccco3)c2)c1
12 | 6.49 | CCOc1ccccc1NC(=O)c1cccc(NC(=O)c2ccccc2C(F)(F)F)c1
13 | 5.16 | Cc1cccc(C(=O)Nc2cccc(NC(=O)c3cccs3)c2)c1
14 | 6.36 | CC(C1CC2CCC1C2)n1c(-c2cccc(Cl)c2)n[nH]c1=S (stereo not given)
15 | 5.89 | CCOc1ccccc1NC(=O)c1cccc(NC(=O)C2CCCCC2)c1
16 | 5.72 | CCOc1ccccc1NC(=O)c1cccc(NC(=O)CC2CCCCC2)c1
17 | 5.98 | CCOc1ccccc1C(=O)Nc1cccc(NC(=O)c2ccccc2C(F)(F)F)c1
18 | 5.93 | CCOc1ccccc1NC(=O)c1cccc(NC(=O)c2ccccc2OC)c1
19 | 6.13 | COc1ccccc1C(=O)Nc1cccc(NC(=O)c2ccccc2C(C)C)c1
20 | 5.24 | O=C(Nc1ccccc1Cl)c1cccc(NC(=O)C2CCCC2)c1
21 | 4.83 | CCOc1ccccc1NC(=O)c1cccc(NC(=O)c2ccc(C)cc2)c1
22 | 5.98 | Cc1cccc(C(=O)Nc2cccc(NC(=O)c3ccccc3OC(F)(F)F)c2)c1

Row | pIC50 | SMILES
23 | 5.93 | COc1ccccc1C(=O)Nc1cccc(NC(=O)c2ccccc2OC(F)(F)F)c1
24 | 5.14 | O=C(Nc1cccc(NC(=O)c2ccccc2C(F)(F)F)c1)c1ccccc1
25 | 5.57 | COc1ccccc1C(=O)Nc1cccc(NC(=O)c2cccc(C)c2)c1
26 | 6.03 | Cc1cccc(C(=O)Nc2cccc(NC(=O)c3ccccc3C)c2)c1
27 | 5.46 | COc1ccccc1C(=O)Nc1cccc(NC(=O)c2ccccc2C)c1
28 | 6.08 | COc1ccccc1-c1n[nH]c(=S)n1C(C)C1CC2CCC1C2 (stereo not given)
29 | 5.38 | CCOc1ccccc1NC(=O)c1cccc(NC(=O)CC2CCCC2)c1
30 | 4.53 | COc1cccc(C(=O)Nc2cccc(NC(=O)c3cccc(C)c3)c2)c1
31 | 5.95 | CCOc1ccccc1C(=O)Nc1cccc(NC(=O)C2CCCC2)c1
32 | 6.00 | Cc1cccc(C(=O)Nc2cccc(NC(=O)c3cccc(C)c3)c2)c1
33 | 6.00 | CC(C1CC2CCC1C2)n1c(-c2ccsc2)n[nH]c1=S (stereo not given)
34 | 4.89 | Cc1cccc(C(=O)Nc2cccc(NC(=O)c3ccccc3C(F)(F)F)c2)c1
35 | 4.72 | COc1cccc(OC)c1C(=O)Nc1cccc(NC(=O)c2cccc(C)c2)c1
36 | 5.86 | CCOc1ccccc1NC(=O)c1cccc(NC(=O)c2cccc(C(F)(F)F)c2)c1
37 | 4.92 | Cc1cccc(C(=O)Nc2cccc(NC(=O)C3CCCCC3)c2)c1
38 | 5.37 | CC(C1CC2CCC1C2)n1c(-c2ccoc2)n[nH]c1=S (stereo not given)
39 | 5.47 | Cc1cccc(C(=O)Nc2cccc(NC(=O)c3ccccc3OCC(C)C)c2)c1
40 | 5.58 | COc1ccccc1NC(=O)c1cccc(NC(=O)CC2CCCC2)c1
41 | 5.44 | COc1ccccc1C(=O)Nc1cccc(NC(=O)c2ccccc2OC)c1
42 | 4.87 | Cc1cccc(C(=O)Nc2cccc(NC(=O)c3cccc(Cl)c3)c2)c1
43 | 5.76 | COc1ccc(-c2n[nH]c(=S)n2C(C)C2CC3CCC2C3)cc1 (stereo not given)
44 | 5.74 | CCOc1ccccc1NC(=O)c1cccc(NC(=O)C2CCCC2)c1

Row | pIC50 | SMILES
45 | 5.70 | CCOc1ccccc1C(=O)Nc1cccc(NC(=O)c2ccccc2OC)c1
46 | 5.19 | Cc1ccccc1C(=O)Nc1cccc(NC(=O)c2ccccc2)c1
47 | 6.68 | COc1cccc(-c2n[nH]c(=S)n2C(C)C2CC3CCC2C3)c1 (stereo not given)
48 | 5.62 | Cc1cccc(C(=O)Nc2cccc(NC(=O)c3ccccc3C(C)C)c2)c1
49 | 5.39 | CCOc1cccc(NC(=O)c2cccc(NC(=O)C3CCCC3)c2)c1
50 | 4.51 | CCOc1ccccc1NC(=O)c1cccc(NC(=O)C(C)(C)C)c1
51 | 4.59 | COc1cccc(C(=O)Nc2cccc(NC(=O)c3ccccc3)c2)c1
52 | 5.10 | O=C(Nc1cccc(NC(=O)C2CCCCC2)c1)c1ccccc1
53 | 5.37 | CCOc1ccccc1NC(=O)c1cccc(NC(=O)c2ccccc2C)c1
54 | 5.88 | COc1ccccc1NC(=O)c1cccc(NC(=O)c2ccccc2C(F)(F)F)c1
55 | 4.99 | CCOc1ccccc1NC(=O)c1cccc(NC(=O)C2CC2)c1
56 | 6.49 | CC(C1CC2CCC1C2)n1c(-c2ccco2)n[nH]c1=S (stereo not given)
57 | 5.58 | CCOc1ccccc1NC(=O)c1cccc(NC(=O)c2ccccc2Cl)c1
58 | 5.84 | CCOc1ccccc1NC(=O)c1cccc(NC(=O)c2ccccc2)c1
59 | 4.70 | Cc1cccc(C(=O)Nc2cccc(NC(=O)c3ccccc3Cl)c2)c1
60 | 5.81 | COc1ccccc1NC(=O)c1cccc(NC(=O)C2CCCC2)c1
61 | 4.99 | CC(C1CC2CCC1C2)n1c(C2CCOC2)n[nH]c1=S (stereo not given)
62 | 5.74 | Cc1cccc(C(=O)Nc2cccc(NC(=O)c3ccccc3)c2)c1
63 | 6.10 | CCOc1ccccc1NC(=O)c1cccc(NC(=O)c2ccccc2OC(F)(F)F)c1
64 | 5.85 | COc1ccccc1NC(=O)c1cccc(NC(=O)c2ccccc2)c1
65 | 5.67 | COc1ccccc1NC(=O)c1cccc(NC(=O)C2CCCCC2)c1
